This note sets out measurements from ChEMBL document CHEMBL1124637, “Synthesis and antiviral activity of several 2,5'-anhydro analogues of 3'-azido-3'-deoxythymidine, 3'-azido-2',3'-dideoxyuridine, 3'-azido-2',3'-dideoxy-5-halouridines, and 3'-deoxythymidine against human immunodeficiency virus and Rauscher-murine leukemia virus” (J Med Chem, 1989).

pIC50: −log10 of the molar value.

For orientation: pIC50 means the IC50 on a negative log10 scale, so that one unit is a factor of ten.

The test system of series [1] is CCRF-CEM. The series is described as follows: Concentration of compound required to inhibit 50% of viral replication of human immunodeficiency virus in CEM-F cells. The series is classed as functional, cell-based.
Series [2] has as its system CCRF-CEM. The series is described as follows: Concentration of compound required to inhibit 50% of host cell replication of human immunodeficiency virus in CEM-F cells. The series is classed as functional.
The subject of series [3] is Rauscher murine leukemia virus. The series is described as follows: Concentration of compound required to inhibit 50% of host cell replication of Rauscher-Murine leukemia virus. Type of series: functional.
Series [4] is described as follows: Ratio of TICD50 to that of IC50 of Rauscher-Murine leukemia virus (R-MuLv). Type of series: functional. Set-up: reference not given here.
Series [5] in a line: Ratio of TICD50 to that of IC50 of human immunodeficiency virus (HIV-1). The series is classed as functional. Set-up: reference not given here.
Series [6] concerns Rauscher murine leukemia virus. Kind of series: Concentration of compound required to inhibit 50% of viral replication of Rauscher-Murine leukemia virus. Type of series: functional, organism-based.
A short description of series [7]: Metabolic stability (Half life) at pH-2.0 was evaluated. Type of series: ADME. A digest of the protocol: (§1)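 Chemical (non-enzymatic) stability. Each compound at 2 mg/mL was incubated in 0.01 N HCl (pH 2.0) at 37 °C. Aliquots taken at various times were run on reverse-phase C-18 HPLC with a linear 0–30% CH3CN gradient into 0.01 M ammonium acetate (pH 5.5) over 30 min, with UV detection at 254 nm. Remaining anhydro compound, released parent nucleoside and pyrimidine base were quantified, and the half-life was derived.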

The nature of series [8]: Metabolic stability (Half life)of the compound at pH-7.4 was evaluated. The series is classed as ADME. The procedure, abridged:
(§2)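 Compound at 2 mg/mL held at 37 °C in phosphate-buffered saline, pH 7.4, with no enzymes present. At various times, aliquots were analysed by reverse-phase C-18 HPLC with a linear 0–30% CH3CN gradient into 0.01 M ammonium acetate (pH 5.5) over 30 min, monitored by UV at 254 nm. Intact anhydro compound, generated parent nucleoside and pyrimidine base were measured, and the half-life was derived.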

Series [9] is described as follows: Metabolic stability (Half life) at pH-7.4 was evaluated. Type of series: ADME. A digest of the protocol: as §2
Series [10] in a line: Metabolic stability (Half life)of the compound at pH-2.0 was evaluated. The series is classed as ADME. As to conditions: read-out: T1/2 h/. A digest of the protocol: as §1
For series [11], the system named is Rauscher murine leukemia virus. Kind of series: Cytotoxic concentration of compound required to inhibit 50% of host cell replication of Rauscher-Murine leukemia virus. The series is classed as functional.

Turning to `[N-]=[N+]=N[C@H]1C[C@H](n2cc(Br)c(=O)[nH]c2=O)O[C@@H]1CO`, the negative logarithm of the IC50 (pIC50) was 5.06 in series [1] and 6.64 in series [6]. Besides, in series [2], the “CC50 (50% host cell growth inhibition)” value was 127 µM. This molecule also gave a TCID50 in series [3] greater than 301 µM. For the same molecule, the Ratio was 1309 in series [4] and 15 in series [5].
With `[N-]=[N+]=N[C@H]1C[C@H](n2cc(I)c(=O)[nH]c2=O)O[C@@H]1CO`, the negative-log IC50 (pIC50) in series [1] is 4.90; in [6], 6.68. Also, the “CC50 (50% host cell growth inhibition)” value in [2] stood at 153 µM. This molecule also had a TCID50 in [3] greater than 264 µM. For the same molecule, the Ratio stood at 1257 in [4] and 12 in [5].
For the molecule `CC1=CN([C@H]2C[C@H](N=[N+]=[N-])[C@@H](CO)O2)C(N)NC1=O` (stereo partly specified), the values for the half-life in [7] and in series [8] were 2.33 h and greater than 168 h, respectively. Besides, the pIC50 in series [1] is 4.92; in series [6] it was 3.94. The “CC50 (50% host cell growth inhibition)” value in [2] was found to be 470 µM. Also, the TCID50 in [3] was greater than 376 µM. The results for the Ratio in series [4] and in [5] were 3 and 39, respectively.
On to `[N-]=[N+]=N[C@H]1C[C@H]2O[C@@H]1COC1NC(=O)C(Br)=CN12` (stereo partly specified), for which the values for the half-life in [7] and in series [9] were 0.238 h and 60.5 h, respectively. The negative logarithm of the IC50 (pIC50) in series [1] was 4.55; in series [6] it was 4.79. For the same molecule, the “CC50 (50% host cell growth inhibition)” value in series [2] was found to be 168 µM. Moreover, the TCID50 in series [3] is greater than 319 µM. Further, the results for the Ratio in series [4] and in [5] were 20 and 6, respectively.
In the case of `[N-]=[N+]=N[C@H]1C[C@H]2O[C@@H]1COC1NC(=O)C=CN12` (stereo partly specified), the half-life in [9] was 120 h; in series [10], 0.188 h. The pIC50 in series [1] is 5.31. Besides, the “CC50 (50% host cell growth inhibition)” value in [2] was greater than 100 µM. The Ratio in series [5] came to 20.
On to `CC1=CN2C(NC1=O)OC[C@H]1O[C@@H]2C[C@@H]1N=[N+]=[N-]` (stereo partly specified), for which the half-life in series [7] (read-out: T1/2 h/) is 0.492 h; in [9], greater than 75 h. The negative logarithm of the IC50 (pIC50) in [1] is 6.25; in series [6] it was 6.57. For the same molecule, in [2], the “CC50 (50% host cell growth inhibition)” value was greater than 100 µM. In [3], this molecule yielded a TCID50 greater than 400 µM. Moreover, the Ratio in [4] is on record as 1481; in series [5] it was 179.
Take `[N-]=[N+]=N[C@H]1C[C@H]2O[C@@H]1COC1NC(=O)C(I)=CN12` (stereo partly specified): the pIC50 was 4.57 in series [1] and 4.75 in series [6]. For the same molecule, the “CC50 (50% host cell growth inhibition)” value in [2] was found to be 194 µM. Also, the TCID50 in [3] was greater than 277 µM. Moreover, the Ratio in series [4] is recorded as 16; in series [5] it was 7.
On to `CC1=CN2C(NC1=O)OC[C@@H]1CC[C@H]2O1` (stereo partly specified), for which the half-life in series [7] was 0.00381 h; in series [8], 84.3 h. The pIC50 in series [1] is 4.32; in series [6], less than 3.32. In addition, the “CC50 (50% host cell growth inhibition)” value in series [2] amounted to 346 µM. In series [11], this molecule returned a TCID50 greater than 480 µM. For the same molecule, the Ratio in [4] is recorded as 1; in series [5], 7.
Regarding `Cc1cn([C@H]2CC[C@@H](CO)O2)c(=O)[nH]c1=O`, the pIC50 in [1] is 6.42; in [6] it was less than 3.35. This molecule also came in with a TCID50 in series [3] greater than 442 µM. Besides, the Ratio in series [4] is on record as 1; in series [5], 631.
Take `[N-]=[N+]=N[C@H]1C[C@H](n2ccc(=O)[nH]c2=O)O[C@@H]1CO` [NAVURIDINE]: the pIC50 was 5.56 in series [1] and 3.86 in series [6]. In addition, the TCID50 in series [2] is 166 µM; in series [3], greater than 395 µM. Also, the Ratio in series [4] is listed as 3; in [5] it was 60.
Take `Cc1cn([C@H]2C[C@H](N=[N+]=[N-])[C@@H](CO)O2)c(=O)[nH]c1=O` [ZIDOVUDINE]: the pIC50 was 7.00 in [1] and 7.64 in series [6]. In series [3], this molecule came in with a TCID50 greater than 400 µM. The Ratio in [4] amounted to 17391; in series [5], 290.
